Data taken from ChEMBL document CHEMBL1124631, “3-(aminoalkyl)-1,2,3,4-tetrahydro-5H-[1]benzopyrano[3,4-c] pyridin-5-ones as potential anticholinergic bronchodilators” (1989).

Experiments:
[1] = species: Canis familiaris; assay: Pulmonary selectivity measured as the ratio of salivation and bronchospasm; assay type: functional, Canis lupus familiaris, Bronchiole
In short: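 Pilocarpine-infused dog model measuring pulmonary resistance and salivary output under cumulative iv doses (1–10,000 μg/kg). ID50 for each response by log dose–response linear regression. Selectivity = ID50 for salivation inhibition divided by ID50 for bronchospasm inhibition. Most compounds tested in one dog.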

[2] = species: Canis familiaris; assay: Inhibition of dog salivation by 50% of control value.; assay type: functional; conditions: Canis lupus familiaris; read-out: ID50 (the source's name)
In short: (§1)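 Dogs with femoral vein cannulated; respiratory rate, heart rate and arterial pressure monitored. Bunolol 0.5 mg/kg iv given 30 min before pilocarpine nitrate infusion (0.2 mg/kg/h) to induce bronchospasm and salivation. Saliva collected from catheterized Wharton's duct every 5 min. Cumulative iv doses 1–10,000 μg/kg given every 5 min. ID50 by linear regression of log cumulative dose vs % inhibition. Mostly one dog per compound.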

[3] = test system: Cavia porcellus; assay: Methacholine challenge test was performed on guinea pigs by administration of compound at 25 mg/kg perorally; assay type: functional; conditions: route oral
In short: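 Hartley guinea pigs, six per treatment, dosed orally at 25 mg/kg 15 min before challenge. Exposed for 10 min to 0.1% methacholine chloride aerosol from two nebulizers in a closed chamber, air pressure 10 lb/in.². Time from aerosol onset to collapse recorded and averaged ± S.E.M. Non-collapsing animals removed at 10 min and scored 10.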

[4] = species: Canis familiaris; assay: Compound dose for inhibiting dog cholinergic bronchoconstriction by 50% of control value.; assay type: functional; conditions: Canis lupus familiaris, Lung; read-out: ID50 (the source's name); in short: as §1

Row | Structure (SMILES) | Ratio [1] | ED50 [2] [mg/kg] | Collapse time [3] [min] | ED50 [4] [mg/kg]
1 | Cc1cc2oc(=O)c3c(c2cc1C)CCN(CC(C)N1CCCC1)C3 (configuration not stated) | 2.2 | 0.699 | 8.2 | 0.315
2 | CCOc1cc2oc(=O)c3c(c2cc1OCC)CCN(CC(C)N1CCCC1)C3 (configuration not stated) | 1.6 | 0.163 | 9.4 | 0.099
3 | CCN(CC)C(C)CN1CCc2c(c(=O)oc3cc(OC)c(OC)cc23)C1 (configuration not stated) | 3.5 |  | 7.8 | 
4 | COc1ccc2c3c(c(=O)oc2c1)CN(CCN1CCCCCC1)CC3 | 1.8 | 0.398 | 8 | 0.223
5 | CCNC(C)CN1CCc2c(c(=O)oc3cc(OC)ccc23)C1 (configuration not stated) | 2.6 | 0.227 | 7.5 | 0.086
6 | CCCN(C)C(C)CN1CCc2c(c(=O)oc3cc(C)ccc23)C1 (configuration not stated) | 1.6 | 0.304 | 5.4 | 0.192
7 | CCN(CC)C(C)CN1CCc2c(c(=O)oc3cc(C)ccc23)C1 (configuration not stated) | 4.6 |  | 6.6 | 
8 | CCCN(CCC)CCN1CCc2c(c(=O)oc3cc(OC)ccc23)C1 | 2 | 0.855 | 7 | 0.428
9 | COc1ccc2c3c(c(=O)oc2c1)CN(CCN1CCCCC1)CC3 | 0.69 | 0.141 | 9.5 | 0.205
10 | COc1cc2oc(=O)c3c(c2cc1OC)CCN(CCN1C(C)(C)CCCC1(C)C)C3 |  |  | 2.8 | 
11 | COc1cc2oc(=O)c3c(c2cc1OC)CCN(CC(C)N(C)C)C3 (configuration not stated) | 4.5 |  | 5.2 | 
12 | COc1ccc2c3c(c(=O)oc2c1)CN(CC(C)N(C)C)CC3 (configuration not stated) | 1.1 | 0.027 | 10 | 0.025
13 | CC(C)c1ccc2c3c(c(=O)oc2c1)CN(CCN1CC2CCC(CC2)C1)CC3 | 0.61 | 0.128 | 6.2 | 0.209
14 | Cc1ccc2c3c(c(=O)oc2c1)CN(CCN1CC2CCC(CC2)C1)CC3 | 1.9 | 0.452 | 5 | 0.235
15 | CCCN(CC)C(C)CN1CCc2c(c(=O)oc3cc(C)ccc23)C1 (configuration not stated) | 1.6 | 0.182 | 7.6 | 0.116
16 | COc1cc2oc(=O)c3c(c2cc1OC)CCN(CC(C)N1CCCCC1)C3 (configuration not stated) | 1.3 | 0.168 | 10 | 0.129
17 | CC(CN1CCc2c(c(=O)oc3ccccc23)C1)N1CCCC1 (configuration not stated) | 2.2 | 0.19 | 10 | 0.088
18 | CCNC(C)CN1CCc2c(c(=O)oc3cc(C)ccc23)C1 (configuration not stated) | 0.36 | 0.225 | 10 | 0.627
19 | CCN(CC)C(C)CN1CCc2c(c(=O)oc3cc(OC)ccc23)C1 (configuration not stated) | 1.2 | 0.046 | 10 | 0.038
20 | CCCN(CC)C(C)CN1CCc2c(c(=O)oc3ccccc23)C1 (configuration not stated) | 0.88 | 0.97 | 6.4 | 1.11
21 | CCN(CC)C(C)CN1CCc2c(c(=O)oc3ccccc23)C1 (configuration not stated) | 6.9 |  | 10 | 
22 | CCN(CC)CCN1CCc2c(c(=O)oc3cc(OC)ccc23)C1 | 0.4 | 0.158 | 8 | 0.394
23 | Cc1ccc2c3c(c(=O)oc2c1)CN(CC(C)N1CCCCC1)CC3 (configuration not stated) | 2.7 | 0.108 | 9.7 | 0.04
24 | CCc1ccc2c3c(c(=O)oc2c1)CN(CCN1CC2CCC(CC2)C1)CC3 | 0.55 | 0.041 | 6.8 | 0.074
25 | CCCN(C)C(C)CN1CCc2c(c(=O)oc3cc(OC)c(OC)cc23)C1 (configuration not stated) |  |  | 2.5 | 
26 | CC(CN1CCc2c(c(=O)oc3ccccc23)C1)N(C)C (configuration not stated) | 21.6 |  | 10 | 
27 | CC(CN1CCc2c(c(=O)oc3ccccc23)C1)N1CCCCC1 (configuration not stated) | 5.8 | 0.219 | 10 | 0.038
28 | COc1cc2oc(=O)c3c(c2cc1OC)CCN(CCCN1CCCCC1)C3 |  |  | 1.6 | 
29 | CCN1CCCC1CN1CCc2c(c(=O)oc3cc(OC)c(OC)cc23)C1.Cl.Cl (configuration not stated) |  |  | 2.8 | 
30 | CN1[C@@H]2CC[C@H]1C[C@@H](OC(=O)C(CO)c1ccccc1)C2 (some centres not stated) [ATROPINE] | 0.46 | 0.0032 |  | 0.007
